Values belong to the molecule of their own block, whether it stands above or below them. Calls of active or inactive are those of the source. The rule behind the calls is not given here.
Columns and labels:
[1] = molecular target: Serine/threonine-protein kinase B-raf (Mus musculus, UniProt P28028, V600E); assay: Inhibition of mouse full length GST-tagged BRAF V600E mutant using recombinant human full length N-terminal His-tagged MEK1 as substrate preincubated for 1 hr followed by substrate addition measured after 25 mins by Nu-page gel-based phosphor screen analysis
A-375 [2] = assay: Antiproliferative activity against human A375 cells harboring BRAF V600E mutant after 48 hrs by MTT assay; format: functional, cell-based; conditions: A-375, 48 h
Procedure, shortened: (§1)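 MTT assay. Cells seeded at 10^4 per well in 96-well plates and left 24 h. Compounds then added at 0.01, 0.1, 1, 10 and 100 µM for 48 h. IC50 values calculated from the viability data.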

HT-29 = assay: Antiproliferative activity against human HT-29 cells harboring BRAF V600E mutant after 48 hrs by MTT assay; format: functional, cell-based; conditions: HT-29, 48 h; procedure, shortened: as §1
HCT-116 = assay: Antiproliferative activity against wild type BRAF expressing human HCT116 cells after 48 hrs by MTT assay; format: functional, cell-based; conditions: HCT-116, 48 h; procedure, shortened: as §1
[3] = Antiproliferative activity against wild type BRAF expressing human WM1361 cells after 48 hrs by MTT assay; format: functional; conditions: WM1361, 48 h; procedure, shortened: as §1
A-375 [4] = assay: Induction of apoptosis in human A375 cells assessed as viable cells at 1 uM after 24 hrs by Annexin V-FITC/propidium iodide double staining-based flow cytometry (reference value: 96.2%); format: functional; conditions: A-375, 24 h, read-out: Activity
A-375 [5] = assay: Induction of apoptosis in human A375 cells assessed as early apoptotic cells at 1 uM after 24 hrs by Annexin V-FITC/propidium iodide double staining-based flow cytometry (reference value: 1.19%); format: functional
A-375 [6] = assay: Induction of apoptosis in human A375 cells assessed as late apoptotic cells at 1 uM after 24 hrs by Annexin V-FITC/propidium iodide double staining-based flow cytometry (reference value: 2.36%); format: functional
A-375 [7] = assay: Induction of apoptosis in human A375 cells assessed as necrotic cells at 1 uM after 24 hrs by Annexin V-FITC/propidium iodide double staining-based flow cytometry (reference value: 0.227%); format: functional
A-375 [8] = assay: Induction of apoptosis in human A375 cells assessed as viable cells at 2 uM after 24 hrs by Annexin V-FITC/propidium iodide double staining-based flow cytometry (reference value: 96.2%); format: functional; conditions: A-375, 24 h, read-out: Activity
A-375 [9] = assay: Induction of apoptosis in human A375 cells assessed as early apoptotic cells at 2 uM after 24 hrs by Annexin V-FITC/propidium iodide double staining-based flow cytometry (reference value: 1.19%); format: functional
A-375 [10] = assay: Induction of apoptosis in human A375 cells assessed as late apoptotic cells at 2 uM after 24 hrs by Annexin V-FITC/propidium iodide double staining-based flow cytometry (reference value: 2.36%); format: functional
A-375 [11] = assay: Induction of apoptosis in human A375 cells assessed as necrotic cells at 2 uM after 24 hrs by Annexin V-FITC/propidium iodide double staining-based flow cytometry (reference value: 0.227%); format: functional
A-375 [12] = assay: Induction of apoptosis in human A375 cells assessed as viable cells at 4 uM after 24 hrs by Annexin V-FITC/propidium iodide double staining-based flow cytometry (reference value: 96.2%); format: functional; conditions: A-375, 24 h, read-out: Activity
A-375 [13] = assay: Induction of apoptosis in human A375 cells assessed as early apoptotic cells at 4 uM after 24 hrs by Annexin V-FITC/propidium iodide double staining-based flow cytometry (reference value: 1.19%); format: functional
A-375 [14] = assay: Induction of apoptosis in human A375 cells assessed as late apoptotic cells at 4 uM after 24 hrs by Annexin V-FITC/propidium iodide double staining-based flow cytometry (reference value: 2.36%); format: functional
A-375 [15] = assay: Induction of apoptosis in human A375 cells assessed as necrotic cells at 4 uM after 24 hrs by Annexin V-FITC/propidium iodide double staining-based flow cytometry (reference value: 0.227%); format: functional
A-375 [16] = assay: Induction of apoptosis in human A375 cells after 24 hrs by Annexin V-FITC/propidium iodide double staining-based flow cytometry; format: functional, cell-based
[17] = tested on: Serine/threonine-protein kinase B-raf (Homo sapiens), P15056 [V600E]; assay: Inhibition of BRAF V600E mutant in human A375 cells assessed as reduction in ERK phosphorylation by Western blot analysis; format: cell-based
Procedure, shortened: (§2)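 Cells in 6-well plates were lysed in RIPA with PMSF on ice for 30 min and cleared at 12,000 g, 4 °C. Protein was measured by BCA, run on SDS-PAGE and moved to PVDF. Blots were blocked in 5% milk/TBST, given primary antibodies (1:500–1:1000) overnight at 4 °C, then HRP secondaries (1:5000–1:10000) for 1 h. Bands were detected by ECL.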

[18] = tested on: Serine/threonine-protein kinase B-raf (Homo sapiens), P15056 [V600E]; assay: Inhibition of BRAF V600E mutant in human A375 cells assessed as reduction in MEK phosphorylation by Western blot analysis; format: cell-based; procedure, shortened: as §2
[19] = molecular target: T1, Serine/threonine-protein kinase B-raf (Homo sapiens, UniProt P15056); assay: Induction of wild type BRAF activation in human WM1361 cells assessed as increase in ERK phosphorylation up to 0.15 uM by Western blot analysis; format: cell-based; procedure, shortened: as §2
[20] = molecular target: T1, Serine/threonine-protein kinase B-raf; assay: Induction of wild type BRAF activation in human WM1361 cells assessed as increase in MEK phosphorylation up to 0.15 uM by Western blot analysis; format: cell-based; procedure, shortened: as §2
[21] = molecular target: T1, Serine/threonine-protein kinase B-raf; assay: Inhibition of wild type BRAF in human WM1361 cells assessed as reduction in ERK phosphorylation at 0.5 uM by Western blot analysis; format: cell-based; procedure, shortened: as §2
[22] = molecular target: T1, Serine/threonine-protein kinase B-raf; assay: Inhibition of wild type BRAF in human WM1361 cells assessed as reduction in MEK phosphorylation at 0.5 uM by Western blot analysis; format: cell-based; procedure, shortened: as §2
A-375 [23] = assay: Effect on total ERK protein levels in human A375 cells at 0.05 to 5 uM by Western blot analysis; format: ADME, cell-based; conditions: a-375, 5 µM; procedure, shortened: as §2
A-375 [24] = assay: Effect on total MEK protein levels in human A375 cells at 0.05 to 5 uM by Western blot analysis; format: ADME, cell-based; conditions: a-375, 5 µM; procedure, shortened: as §2

Chain of Serine/threonine-protein kinase B-raf (Mus musculus, UniProt P28028, V600E) (P28028 whole entry, looked up, stated change not applied): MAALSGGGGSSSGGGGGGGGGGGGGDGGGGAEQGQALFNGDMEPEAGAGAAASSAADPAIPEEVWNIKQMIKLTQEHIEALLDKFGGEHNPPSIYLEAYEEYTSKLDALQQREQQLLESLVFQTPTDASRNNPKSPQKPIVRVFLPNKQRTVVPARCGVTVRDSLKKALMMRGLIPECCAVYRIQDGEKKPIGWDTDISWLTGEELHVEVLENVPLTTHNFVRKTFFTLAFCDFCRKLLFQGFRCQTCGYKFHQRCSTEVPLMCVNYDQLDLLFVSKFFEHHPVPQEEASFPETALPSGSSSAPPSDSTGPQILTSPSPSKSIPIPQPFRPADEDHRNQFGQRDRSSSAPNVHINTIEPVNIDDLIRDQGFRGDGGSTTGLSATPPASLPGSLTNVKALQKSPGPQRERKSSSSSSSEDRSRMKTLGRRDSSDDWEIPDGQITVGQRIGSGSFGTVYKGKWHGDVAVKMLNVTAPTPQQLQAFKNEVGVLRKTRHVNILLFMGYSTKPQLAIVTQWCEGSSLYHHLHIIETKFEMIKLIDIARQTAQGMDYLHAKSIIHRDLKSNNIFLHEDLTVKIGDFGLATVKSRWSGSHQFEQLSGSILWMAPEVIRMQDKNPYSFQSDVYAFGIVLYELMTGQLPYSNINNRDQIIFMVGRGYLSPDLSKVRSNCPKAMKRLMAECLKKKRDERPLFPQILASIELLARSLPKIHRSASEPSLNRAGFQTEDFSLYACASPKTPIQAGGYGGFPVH
T1 sequence (P15056 whole entry): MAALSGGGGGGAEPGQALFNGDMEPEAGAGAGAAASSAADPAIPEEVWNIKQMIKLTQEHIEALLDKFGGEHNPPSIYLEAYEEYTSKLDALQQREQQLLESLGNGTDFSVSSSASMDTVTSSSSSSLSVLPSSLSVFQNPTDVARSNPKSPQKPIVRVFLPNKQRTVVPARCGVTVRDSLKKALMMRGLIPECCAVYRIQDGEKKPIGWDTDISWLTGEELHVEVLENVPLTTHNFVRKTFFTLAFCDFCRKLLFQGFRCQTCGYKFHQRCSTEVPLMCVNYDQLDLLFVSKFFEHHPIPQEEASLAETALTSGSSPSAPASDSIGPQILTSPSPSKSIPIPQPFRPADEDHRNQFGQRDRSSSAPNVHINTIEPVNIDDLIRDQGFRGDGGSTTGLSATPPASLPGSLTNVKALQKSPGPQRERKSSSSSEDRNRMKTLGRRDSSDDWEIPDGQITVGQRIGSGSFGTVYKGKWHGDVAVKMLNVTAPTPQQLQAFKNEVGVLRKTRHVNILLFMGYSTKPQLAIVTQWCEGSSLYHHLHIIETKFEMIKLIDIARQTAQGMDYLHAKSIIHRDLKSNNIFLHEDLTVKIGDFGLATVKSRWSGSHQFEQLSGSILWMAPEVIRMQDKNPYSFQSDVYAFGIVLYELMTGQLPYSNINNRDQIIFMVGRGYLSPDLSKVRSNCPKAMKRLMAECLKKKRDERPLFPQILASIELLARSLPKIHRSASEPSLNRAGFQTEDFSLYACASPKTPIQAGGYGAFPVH
Chain of Serine/threonine-protein kinase B-raf (Homo sapiens), P15056 [V600E] (P15056 whole entry V600E): as the sequence (P15056 whole entry) above, with V600E counted along it

Structure (SMILES): O=C(Nc1cccc(C(=O)Nc2ccc3[nH]ncc3c2)c1)c1ccc(Oc2ccccc2)cc1
IC50 [1]: 5.27 µM
IC50 (A-375 [2]): 9.45 µM
IC50 (HT-29): 18.5 µM
IC50 (HCT-116): 37.4 µM
IC50 [3]: 29.6 µM

Structure (SMILES): O=C(Nc1cccc(C(=O)Nc2ccc3[nH]ncc3c2)c1)c1ccc(Cl)cc1
IC50 [1]: 3.04 µM
IC50 (A-375 [2]): 7.62 µM
IC50 (HT-29): 17.9 µM
IC50 (HCT-116): 32.5 µM
IC50 [3]: 30.8 µM

Structure (SMILES): O=C(Nc1ccc2[nH]ncc2c1)c1cccc(NC(=O)c2cccc(Cl)n2)c1
IC50 [1]: 1.05 µM
IC50 (A-375 [2]): 8.83 µM
IC50 (HT-29): 12.2 µM
IC50 (HCT-116): 24.9 µM
IC50 [3]: 27.2 µM

Structure (SMILES): O=C(Nc1ccc2[nH]ncc2c1)c1cccc(NC(=O)c2ccc(Br)cn2)c1
IC50 [1]: 0.46 µM
IC50 (A-375 [2]): 7.58 µM
IC50 (HT-29): 9.65 µM
IC50 (HCT-116): 22.2 µM
IC50 [3]: 19.6 µM

Structure (SMILES): O=C(Nc1cccc(C(=O)Nc2ccc3[nH]ccc3c2)c1)c1ccc(Cl)cc1
IC50 [1]: 2.61 µM
IC50 (A-375 [2]): 6.72 µM
IC50 (HT-29): 11.1 µM
IC50 (HCT-116): 22.3 µM
IC50 [3]: 19.6 µM

Structure (SMILES): O=C(Nc1cccc(C(=O)Nc2ccc3[nH]ncc3c2)c1)c1ccc(Br)cc1
IC50 [1]: 2.78 µM
IC50 (A-375 [2]): 5.74 µM
IC50 (HT-29): 14.4 µM
IC50 (HCT-116): 29.2 µM
IC50 [3]: 24.6 µM

Structure (SMILES): O=C(Nc1cccc(C(=O)Nc2ccc3[nH]ncc3c2)c1)c1cccc(F)c1
IC50 [1]: 8.71 µM
IC50 (A-375 [2]): 12.2 µM
IC50 (HT-29): 19.2 µM
IC50 (HCT-116): 20.5 µM
IC50 [3]: 38.4 µM

Structure (SMILES): O=C(Nc1cccc(C(=O)Nc2ccc3[nH]ncc3c2)c1)c1ccc(F)cc1
IC50 [1]: 1.57 µM
IC50 (A-375 [2]): 7.15 µM
IC50 (HT-29): 12.2 µM
IC50 (HCT-116): 36.2 µM
IC50 [3]: 29.2 µM

Structure (SMILES): O=C(Nc1cccc(C(=O)Nc2ccc3[nH]ncc3c2)c1)c1ccc(C(F)(F)F)cc1
IC50 [1]: 0.18 µM
IC50 (A-375 [2]): 1.97 µM
IC50 (HT-29): 4.41 µM
IC50 (HCT-116): 18.7 µM
IC50 [3]: 12.8 µM
viability at 1 µM (A-375 [4]): 80.3%
Activity (A-375 [5]): 8.05%
Activity (A-375 [6]): 10.1%
Activity (A-375 [7]): 1.56%
viability at 2 µM (A-375 [8]): 73.7%
Activity (A-375 [9]): 10.7%
Activity (A-375 [10]): 14.6%
Activity (A-375 [11]): 1.05%
viability at 4 µM (A-375 [12]): 71%
Activity (A-375 [13]): 12.2%
Activity (A-375 [14]): 16.1%
Activity (A-375 [15]): 0.652%
Activity (A-375 [16]): Dose-dependent effect
inhibition [17]: Dose-dependent effect
inhibition [18]: Dose-dependent effect
Activity [19]: Not Active
Activity [20]: Not Active
inhibition [21]: Active
inhibition [22]: Active
Activity (A-375 [23]): Non-Toxic
Activity (A-375 [24]): Non-Toxic

Structure (SMILES): O=C(Nc1ccc2[nH]ccc2c1)c1cccc(NC(=O)c2cccc(Cl)n2)c1
IC50 [1]: 6.57 µM
IC50 (A-375 [2]): 8.46 µM
IC50 (HT-29): 19.6 µM
IC50 (HCT-116): 35.5 µM
IC50 [3]: 19.2 µM

Structure (SMILES): O=C(Nc1ccc2[nH]ccc2c1)c1cccc(NC(=O)c2ccccn2)c1
IC50 [1]: 3.52 µM
IC50 (A-375 [2]): 5.78 µM
IC50 (HT-29): 10.6 µM
IC50 (HCT-116): 23.8 µM
IC50 [3]: 17.4 µM

Further molecules by falling IC50 (A-375 [2]), results first:

IC50 [1]: 5.72 µM
IC50 (A-375 [2]): 10.5 µM
IC50 (HT-29): 21.1 µM
IC50 (HCT-116): 35.2 µM
Structure (SMILES): O=C(Nc1cccc(C(=O)Nc2ccc3[nH]ccc3c2)c1)c1ccc(Oc2ccccc2)cc1
IC50 [3]: 21.6 µM

IC50 [1]: 4.94 µM
IC50 (A-375 [2]): 9.87 µM
IC50 (HT-29): 20.5 µM
IC50 (HCT-116): 26.2 µM
Structure (SMILES): O=C(Nc1cccc(C(=O)Nc2ccc3[nH]ncc3c2)c1)c1cccc(Cl)c1
IC50 [3]: 25.5 µM

IC50 [1]: 5.22 µM
IC50 (A-375 [2]): 9.12 µM
IC50 (HT-29): 16.1 µM
IC50 (HCT-116): 30.9 µM
Structure (SMILES): O=C(Nc1cccc(C(=O)Nc2ccc3[nH]ncc3c2)c1)c1ccccc1
IC50 [3]: 35.1 µM

IC50 [1]: 4.11 µM
IC50 (A-375 [2]): 8.29 µM
IC50 (HT-29): 17.2 µM
IC50 (HCT-116): 35.9 µM
Structure (SMILES): O=C(Nc1ccc2[nH]ncc2c1)c1cccc(NC(=O)c2ccccn2)c1
IC50 [3]: 28.2 µM

IC50 [1]: 0.81 µM
IC50 (A-375 [2]): 7.46 µM
IC50 (HT-29): 11.5 µM
IC50 (HCT-116): 25.1 µM
Structure (SMILES): Cc1cccc(C(=O)Nc2cccc(C(=O)Nc3ccc4[nH]ncc4c3)c2)n1
IC50 [3]: 21.3 µM

IC50 [1]: 2.11 µM
IC50 (A-375 [2]): 6.49 µM
IC50 (HT-29): 10.6 µM
IC50 (HCT-116): 21.2 µM
Structure (SMILES): O=C(Nc1cccc(C(=O)Nc2ccc3[nH]ccc3c2)c1)c1ccccc1
IC50 [3]: 24.6 µM

IC50 [1]: 1.14 µM
IC50 (A-375 [2]): 4.56 µM
IC50 (HT-29): 8.99 µM
IC50 (HCT-116): 19.7 µM
Structure (SMILES): O=C(Nc1ccc2[nH]ncc2c1)c1cccc(NC(=O)c2cc(Cl)ccn2)c1
IC50 [3]: 16.2 µM

IC50 (A-375 [2]): 3.36 µM
IC50 (HT-29): 8.44 µM
IC50 (HCT-116): 23.3 µM
Structure (SMILES): CNC(=O)c1cc(Oc2ccc(NC(=O)Nc3ccc(Cl)c(C(F)(F)F)c3)cc2)ccn1 [SORAFENIB]
IC50 [3]: 16.4 µM

IC50 [1]: 0.75 µM
IC50 (A-375 [2]): 2.85 µM
IC50 (HT-29): 10.9 µM
IC50 (HCT-116): 26.2 µM
Structure (SMILES): CC(C)(C)c1ccc(C(=O)Nc2cccc(C(=O)Nc3ccc4[nH]ncc4c3)c2)cc1
IC50 [3]: 18.4 µM

From ChEMBL document CHEMBL4219184, “Design, synthesis, and biological evaluation of new B-RafV600E kinase inhibitors” (Bioorg Med Chem, 2018)
